Laboratory results taken from ChEMBL document CHEMBL3351498, “Identification of key structural characteristics of Schisandra chinensis lignans involved in P-glycoprotein inhibition” (2014).

What was measured:
[1] = Potentiation of 0.02 uM doxorubicin-induced cytotoxicity in human HL60/MDR cells assessed as viable cells at 25 uM after 48 hrs by WST assay relative to control; assay type: functional
[2] = Potentiation of 0.2 uM doxorubicin-induced cytotoxicity in human HL60/MDR cells assessed as viable cells at 25 uM after 48 hrs by WST assay relative to control; assay type: functional
[3] = Potentiation of 0.6 uM doxorubicin-induced cytotoxicity in human HL60/MDR cells assessed as viable cells at 25 uM after 48 hrs by WST assay relative to control; assay type: functional
[4] = Cytotoxicity against human HL60/MDR cells assessed as viable cells at 25 uM after 48 hrs by WST assay; assay type: functional; conditions: for viability at 25 µM: Homo sapiens, HL60/MDR, 48 h, read-out: Activity
[5] = Cell cycle arrest in human HL60/MDR cells assessed as accumulation at G1 phase at 25 uM after 48 hrs by flow cytometry (reference value: 59.0 %); assay type: functional, cell-based
Method in brief: (§1)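 HL60/MDR cells (about 5 × 10^5 cells/mL) exposed 48 h under standard culture to doxorubicin (0.2 and/or 0.02 μM) or lignan (25 μM) alone; DMSO-treated control. Cells fixed in 70% ethanol 30 min at room temperature, RNase A (17 μg/mL) 37 °C 30 min, PI (3 μg/mL) 10 min dark; DNA content by flow cytometry, FL3 (620 nm), 10 000–20 000 events.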

[6] = Cell cycle arrest in human HL60/MDR cells assessed as accumulation at G2/M phase at 25 uM after 48 hrs by flow cytometry (reference value: 11.3 %); assay type: functional, cell-based; method in brief: as §1
[7] = Cell cycle arrest in human HL60/MDR cells assessed as accumulation at S phase at 25 uM after 48 hrs by flow cytometry (reference value: 29.9 %); assay type: functional, cell-based; method in brief: as §1
[8] = Cell cycle arrest in human HL60/MDR cells assessed as accumulation at G2/M phase at 0.2 uM after 48 hrs by flow cytometry (reference value: 11.3 %); assay type: functional, cell-based; method in brief: as §1
[9] = Cell cycle arrest in human HL60/MDR cells assessed as accumulation at S phase at 0.2 uM after 48 hrs by flow cytometry (reference value: 29.9 %); assay type: functional, cell-based; method in brief: as §1
[10] = Cell cycle arrest in human HL60/MDR cells assessed as accumulation at G1 phase at 0.02 uM after 48 hrs by flow cytometry (reference value: 59.0 %); assay type: functional, cell-based; method in brief: as §1
[11] = Cell cycle arrest in human HL60/MDR cells assessed as accumulation at G2/M phase at 0.02 uM after 48 hrs by flow cytometry (reference value: 11.3 %); assay type: functional, cell-based; method in brief: as §1
[12] = Cell cycle arrest in human HL60/MDR cells assessed as accumulation at S phase at 0.02 uM after 48 hrs by flow cytometry (reference value: 29.9 %); assay type: functional, cell-based; method in brief: as §1
[13] = Cytotoxicity against human HL60/MDR cells assessed as viable cells at 0.02 uM after 48 hrs by WST assay; assay type: functional; conditions: read-out: Activity
Method in brief: (§2)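 Doxorubicin-resistant HL60/MDR cells seeded at 5 × 10^4 cells/mL and held 48 h at 37 °C with doxorubicin (0.02, 0.2, 0.6 μM) alone or plus modulator (25 μM). WST-1 (1 mM) with 0.2 mM MMPM then added for 4 h; absorbance at 450 nm. Viability given as % of untreated cells; two independent experiments, each in triplicate.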

[14] = Cytotoxicity against human HL60/MDR cells assessed as viable cells at 0.2 uM after 48 hrs by WST assay; assay type: functional; conditions: read-out: Activity; method in brief: as §2
[15] = Cytotoxicity against human HL60/MDR cells assessed as viable cells at 0.6 uM after 48 hrs by WST assay; assay type: functional; conditions: read-out: Activity; method in brief: as §2
[16] = Cell cycle arrest in human HL60/MDR cells assessed as accumulation at G1 phase at 0.2 uM after 48 hrs by flow cytometry (reference value: 59.0 %); assay type: functional, cell-based; conditions: in the assay text read “G2/M phase” for “G1 phase”; method in brief: as §1
[17] = Potentiation of doxorubicin-induced cell cycle arrest in human HL60/MDR cells assessed as accumulation at G1 phase at 25 uM after 48 hrs by flow cytometry (reference value: 59.0 %); assay type: functional
[18] = Potentiation of doxorubicin-induced cell cycle arrest in human HL60/MDR cells assessed as accumulation at G2/M phase at 25 uM after 48 hrs by flow cytometry (reference value: 59.0 %); assay type: functional
[19] = Potentiation of doxorubicin-induced cell cycle arrest in human HL60/MDR cells assessed as accumulation at S phase at 25 uM after 48 hrs by flow cytometry (reference value: 59.0 %); assay type: functional

SMILES: COc1cc2c(c(OC)c1OC)-c1c(cc3c(c1OC)OCO3)C[C@@H](C)[C@@H](C)C2 (single isomer, unassigned; atropisomer 2) [KADSURANIN]
- Activity [1]: 100%
- Activity [2]: 97%
- Activity [3]: 81%
- viability at 25 µM [4]: 106%

SMILES: COc1cc2c(c(OC)c1OC)-c1c(cc3c(c1OC)OCO3)C[C@H](C)[C@H](C)C2
- Activity [5]: 64.8%
- Activity [6]: 8.8%
- Activity [7]: 26.4%

SMILES: COc1cccc2c1C(=O)c1c(O)c3c(c(O)c1C2=O)C[C@@](O)(C(=O)CO)C[C@@H]3O[C@H]1C[C@H](N)[C@H](O)[C@H](C)O1 [DOXORUBICIN]
- Activity [8]: 52%
- Activity [9]: 11%
- Activity [10]: 55.8%
- Activity [11]: 16%
- Activity [12]: 28.3%
- viability at 0.02 µM [13]: 109%
- viability at 0.2 µM [14]: 83%
- viability at 0.6 µM [15]: 91%
- Activity [16]: 36.9%

SMILES: COc1cc2c(c(OC)c1OC)-c1c(cc3c(c1OC)OCO3)C[C@H](C)[C@H](C)C2 (single isomer, unassigned; atropisomer 1) [WUWEIZISU B]
- Activity [1]: 94%
- Activity [2]: 66%
- Activity [3]: 38%
- Activity [4]: 102%

SMILES: COc1cc2c(c(OC)c1OC)-c1c(cc3c(c1OC)OCO3)C[C@H](C)[C@H](C)C2 [WUWEIZISU B]
- Activity [17]: 40.4%
- Activity [18]: 36.9%
- Activity [19]: 22.7%
- Activity [1]: 121%
- Activity [2]: 42%
- Activity [3]: 39%
- Activity [4]: 128%

SMILES: COc1cc2c(c(OC)c1OC)-c1c(cc(OC)c(OC)c1OC)C[C@H](C)[C@H](C)C2 (single isomer, unassigned; atropisomer 1) [SCHISANDRIN A]
- Activity [1]: 108%
- Activity [2]: 48%
- Activity [3]: 39%
- Activity [4]: 144%

SMILES: COc1cc2c(c(OC)c1OC)-c1c(cc3c(c1OC)OCO3)CC(C)C(C)C2 (racemic) [SCHISANDRIN B]
- Activity [1]: 117%
- Activity [2]: 41%
- Activity [3]: 36%
- viability at 25 µM [4]: 88%

SMILES: COc1cc2c(c(OC)c1OC)-c1c(cc(OC)c(OC)c1OC)C[C@H](C)[C@H](C)C2
- Activity [5]: 57.3%
- Activity [6]: 12.1%
- Activity [7]: 30.5%

SMILES: COc1cc2c(c(OC)c1OC)-c1c(cc(OC)c(OC)c1OC)C[C@H](C)[C@H](C)C2 [SCHISANDRIN A]
- Activity [17]: 21.2%
- Activity [18]: 67.9%
- Activity [19]: 10.9%
- Activity [1]: 106%
- Activity [2]: 52%
- Activity [3]: 43%
- Activity [4]: 92%
